The test system of data set [1] is Mus musculus. In words: Neurotoxicity in albino CF-1 mouse assessed as motor impairment at 300 mg/kg, ip after 4 hrs by rotarod test. In kind it is toxicity, organism-based. Also on record: dose 300 mg/kg, route intraperitoneal. The conditions noted are these: in vivo. In a few lines: (§1)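 Minimal motor impairment in male CF-1 mice by rotorod after i.p. dosing; toxic if animal falls off rotating rod 3 times within 1 min. Screen doses 30, 100, 300 mg/kg; quantitative TD50 (95% confidence interval) determined at time of peak effect.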

For data set [2], the system named is Mus musculus. In words: Anticonvulsant activity in albino CF-1 mouse assessed as protection against 6 Hz psychomotor seizure at 100 mg/kg, ip after 0.5 hrs by minimal clonic seizure test. The class given is functional. An outline of the steps:
(§2)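 Male CF-1 mice (18–25 g), i.p. 100 mg/kg in 0.5% methyl cellulose suspension; 6 Hz corneal stimulation, 32 mA for 3 s, four mice per time point. Protected if no minimal clonic phase with stereotyped automatistic behaviour.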

The subject of data set [3] is Mus musculus. Kind of data set: Anticonvulsant activity in albino CF-1 mouse assessed as protection against maximal electroshock-induced seizures at 300 mg/kg, ip after 4 hrs. Further details: dose 300 mg/kg. In kind it is functional, organism-based. In a few lines: (§3)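 Male CF-1 mice (18–25 g), i.p. in 0.5% methyl cellulose at 30, 100 and 300 mg/kg; MES: 60 Hz, 50 mA, 0.2 s through tetracaine-primed corneal electrodes; protection = abolished hind limb tonic extension. Value given as minimum dose active in half or more of mice.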
On the technique in general: In the maximal electroshock model the usual endpoint is tonic extension of the hind limbs.

Data set [4] concerns Mus musculus. In words: Anticonvulsant activity in albino CF-1 mouse assessed as protection against subcutaneous metrazol-induced seizures at 300 mg/kg, ip after 4 hrs. The class given is functional, organism-based. Also on record: dose 300 mg/kg. An outline of the steps:
(§4)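 Male CF-1 mice, i.p. at 30, 100, 300 mg/kg in 0.5% methyl cellulose; metrazol dose convulsing 97% of animals injected s.c. in midline neck fold, mice isolated and watched 30 min; protected if no 3–5 s clonic spasm episode of limbs, jaws or vibrissae.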

The test system of data set [5] is Mus musculus. Kind of data set: Anticonvulsant activity in albino CF-1 mouse assessed as protection against 6 Hz psychomotor seizure at 100 mg/kg, ip after 2 hrs by minimal clonic seizure test. In kind it is functional. In a few lines:
as §2

The test system of data set [6] is Mus musculus. Kind of data set: Anticonvulsant activity in albino CF-1 mouse assessed as protection against maximal electroshock-induced seizures at 300 mg/kg, ip after 0.5 hrs. Further details: dose 300 mg/kg. The class given is functional, organism-based. An outline of the steps: as §3
The test system of data set [7] is Mus musculus. In words: Anticonvulsant activity in albino CF-1 mouse assessed as protection against maximal electroshock-induced seizures at 300 mg/kg, ip after 2 hrs. The class given is functional, organism-based. Further details: dose 300 mg/kg. An outline of the steps:
as §3

Data set [8] has as its system Mus musculus. In words: Anticonvulsant activity in albino CF-1 mouse assessed as protection against 6 Hz psychomotor seizure at 100 mg/kg, ip after 0.25 hrs by minimal clonic seizure test. In kind it is functional. In a few lines:
as §2

Data set [9] deals with Mus musculus. Kind of data set: Neurotoxicity in albino CF-1 mouse assessed as motor impairment at 300 mg/kg, ip after 0.5 hrs by rotarod test. Also on record: dose 300 mg/kg, route intraperitoneal. The class given is toxicity, organism-based. The conditions noted are these: in vivo. An outline of the steps: as §1
Data set [10] is described as follows: Octanol-phosphate buffer partition coefficient, log P of the compound at 5 mg, after 24 hrs by UV spectroscopic analysis. The class given is physicochemical. In a few lines: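 5 mg compound added to 10 mL octanol plus 10 mL phosphate buffer in stoppered tube, mechanically shaken 24 h at room temperature, then left in separating funnel 6 h to equilibrate.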

The test system of data set [11] is Mus musculus. In words: Anticonvulsant activity in albino CF-1 mouse assessed as protection against 6 Hz psychomotor seizure at 100 mg/kg, ip after 1 hr by minimal clonic seizure test. The class given is functional. In a few lines: as §2
Data set [12] relates to Mus musculus. In words: Anticonvulsant activity in albino CF-1 mouse assessed as protection against 6 Hz psychomotor seizure at 100 mg/kg, ip after 4 hrs by minimal clonic seizure test. The class given is functional, organism-based. Further details: dose 100 mg/kg. An outline of the steps: as §2
Data set [13] has as its system Mus musculus. In words: Anticonvulsant activity in albino CF-1 mouse assessed as protection against subcutaneous metrazol-induced seizures at 300 mg/kg, ip after 0.5 hrs. Also on record: dose 300 mg/kg. The class given is functional, organism-based. An outline of the steps:
as §4

The subject of data set [14] is Mus musculus. Kind of data set: Anticonvulsant activity in ip dosed albino CF-1 mouse assessed as protection against 6 Hz psychomotor seizure after 1 hr by minimal clonic seizure test. In kind it is functional. The conditions noted are these: albino CF-1, ip. An outline of the steps: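 Quantitative 6 Hz test in male CF-1 mice dosed i.p.; 32 mA for 3 s via corneal electrodes at time of peak effect; ED50 with 95% confidence interval, slope and standard error reported.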

The test system of data set [15] is Mus musculus. In words: Anticonvulsant activity in ip dosed albino CF-1 mouse assessed as dose required to protect against maximal electroshock-induced seizures after 4 hrs. The class given is functional. In a few lines:
as §3

Data set [16] is described as follows: Neuroprotective activity in hippocampal slices assessed as protection against kainic acid-induced cell death after 4 hrs. In kind it is functional, tissue-based. The conditions noted are these: Hippocampus. In a few lines: (§5)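 Organotypic hippocampal slice cultures exposed to NMDA or kainic acid alone or with test compound; propidium iodide in all wells, cell death read as PI fluorescence intensity; qualitative primary screen.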

Data set [17] is described as follows: Neuroprotective activity in hippocampal slices assessed as protection against NMDA-induced cell death after 4 hrs. In kind it is functional, tissue-based. The conditions noted are these: Hippocampus. In a few lines: as §5
A further data set relates to Rattus norvegicus. In words: Anticonvulsant activity in Sprague-Dawley rat assessed as protection against pilocarpine-induced status epilepticus at 600 mg/kg, ip. In kind it is functional, organism-based. Further details: dose 600 mg/kg. An outline of the steps: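 Male albino Sprague Dawley rats (150–180 g) dosed i.p., then challenged with pilocarpine; qualitative screen scored as protection or no protection, seizure severity graded on the Racine scale; N/F and deaths recorded, time taken post first Stage III seizure.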

Activity calls are given as the source filed them. No cut-off for these calls is given here.

Take `Cc1cc(Oc2ccc(/C=N\NC(=O)c3ccncc3)cc2)ccc1Cl`: the Activity result in the data set on Mus musculus [1] and with Mus musculus [9] was “Non-toxic” in each case. Besides, the result in the data set with Mus musculus [2], in the data set on Mus musculus [3], in the data set with Mus musculus [4], in the data set on Mus musculus [5], with Mus musculus [6] and with Mus musculus [7] was inactive. Besides, the result with Mus musculus [11], in the data set with Mus musculus [12] and with Mus musculus [13] was inactive. Further, the result in the data set on Mus musculus [8] was Active. The logP – broadly, the decadic logarithm of the partition coefficient of the neutral form, usually between octanol and water – at 24 h in data set [10] amounted to 4.21.
With `O=C(N/N=C\c1ccc(Oc2ccc3ccccc3c2)cc1)c1ccncc1`, the Activity entry in the data set with Mus musculus [1] and with Mus musculus [9] was “Non-toxic” each time. Further, the outcome with Mus musculus [3], in the data set with Mus musculus [4], in the data set on Mus musculus [6], with Mus musculus [7] and in the data set with Mus musculus [13] was inactive. For the same compound, the logP at 24 h in [10] stood at 4.52.
For `O=C(N/N=C\c1ccc(Oc2ccc3c(c2)OCO3)cc1)c1ccncc1`, the Activity result in the data set with Mus musculus [1] and in the data set with Mus musculus [9] was “Non-toxic” each time. Besides, the result in the data set with Mus musculus [3], in the data set on Mus musculus [4], with Mus musculus [6], in the data set on Mus musculus [7] and with Mus musculus [13] was inactive. This compound showed a logP at 24 h in [10] of 3.2.
`Cc1ccc(Oc2ccc(/C=N\NC(=O)c3ccncc3)cc2)cc1`: in the data set with Mus musculus [14], the ED50 (commonly the dose at which the effect has come halfway, by size or by number of responders) is more than 200 mg/kg. The Activity is 300 mg/kg with Mus musculus [15]; “Non-toxic” with Mus musculus [1]; 50% in the data set on Mus musculus [5] (route intraperitoneal); “Non-toxic” in the data set with Mus musculus [9]; 75% in the data set on Mus musculus [11] (route intraperitoneal). In addition, the outcome in the data set with Mus musculus [2] and in the data set on Mus musculus [8] was Active. The result (in [16]; in the data set on Mus musculus [4]; in the data set on Mus musculus [6]; with Mus musculus [7]; in the data set on Mus musculus [12]; with Mus musculus [13]) was inactive. In data set [17], the outcome was inactive. Moreover, in data set [10], the logP at 24 h worked out at 3.65.
Take `O=C(N/N=C\c1ccc(Oc2ccc(Cl)cc2)cc1)c1ccncc1`: the result with Mus musculus [3], in the data set on Mus musculus [4], in the data set on Mus musculus [6], with Mus musculus [7] and in the data set with Mus musculus [13] was inactive. In addition, the Activity result in the data set on Mus musculus [9] is “Non-toxic”. In addition, the logP at 24 h in data set [10] is 3.95.
With `O=C1Nc2ccccc2/C1=N\NC(=O)c1ccncc1`, the Activity with Mus musculus [2] (route intraperitoneal) stood at 50%. The result in the data set on Mus musculus [3], with Mus musculus [4], in the data set with Mus musculus [5], in the data set with Mus musculus [6], in the data set on Mus musculus [7] and in the data set on Rattus norvegicus was inactive. Moreover, the result with Mus musculus [12] and in the data set on Mus musculus [13] was inactive. Besides, the result in the data set on Mus musculus [8] and in the data set with Mus musculus [11] was Active.
`O=C(N/N=C\c1ccc(Oc2ccc([N+](=O)[O-])cc2)cc1)c1ccncc1`: the Activity entry in the data set with Mus musculus [1] and in the data set on Mus musculus [9] was “Non-toxic” in each case. For the same compound, the outcome in the data set on Mus musculus [3], in the data set on Mus musculus [4], in the data set on Mus musculus [6], in the data set on Mus musculus [7] and in the data set on Mus musculus [13] was inactive. This compound also gave a logP at 24 h in data set [10] of 3.23.
As to `O=C(N/N=C\c1ccc(Oc2ccccc2)cc1)c1ccncc1`, the Activity entry in the data set with Mus musculus [1] and in the data set on Mus musculus [9] was “Non-toxic” each time. Also, the outcome with Mus musculus [3], with Mus musculus [4], in the data set with Mus musculus [6], with Mus musculus [7] and in the data set on Mus musculus [13] was inactive. Also, the logP at 24 h in data set [10] is 3.37.
`O=C(N/N=C\c1ccc(Oc2ccc(Br)cc2)cc1)c1ccncc1`: the Activity entry in the data set with Mus musculus [1] and in the data set with Mus musculus [9] was “Non-toxic” each time. Moreover, the outcome with Mus musculus [2], with Mus musculus [3], in the data set with Mus musculus [4], in the data set on Mus musculus [6], with Mus musculus [7] and with Mus musculus [8] was inactive. Besides, the outcome in the data set with Mus musculus [11], with Mus musculus [12] and with Mus musculus [13] was inactive. Moreover, the outcome in the data set with Mus musculus [5] was Active. In [10], this compound gave a lipophilicity (logP) at 24 h of 4.03.

For the origin of these results see ChEMBL document CHEMBL1667749, “Design & synthesis of N'-[substituted] pyridine-4-carbohydrazides as potential anticonvulsant agents” (Eur J Med Chem, 2011).
